This is an account of results in ChEMBL document CHEMBL3108689, “Stilbenes as κ-selective, non-nitrogenous opioid receptor antagonists” (J Nat Prod, 2014).

For assay [1], the target named is Kappa-type opioid receptor (Homo sapiens) (UniProt P41145). The experiment in a line: Competitive antagonist activity against human kappa opioid receptor overexpressed in CHO cells assessed as inhibition of U69,593-stimulated [35S]GTP-gamma-S binding by liquid scintillation counting. Type of assay: functional, cell-based. The gist of the method:
(§1)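 CHO cells overexpressing human μ, δ or κ opioid receptor; membrane homogenates (20–40 μg protein) incubated 1 h at room temperature with 0.1 nM [35S]GTP-γ-S and 1 μM GDP in 50 mM HEPES pH 7.4, in duplicate. Agonist concentration–response curves run with or without one test-compound concentration (screen at 10 μM). Filtration, scintillation counting, normalized to basal; EC50 by four-parameter logistic; Ke = [L]/(DR − 1).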

Assay [2] concerns the target Mu-type opioid receptor (Homo sapiens) (UniProt P35372). Description: Competitive antagonist activity against human Mu opioid receptor overexpressed in CHO cells assessed as inhibition of DAMGO-stimulated [35S]GTP-gamma-S binding by liquid scintillation counting. Type of assay: functional, cell-based. In short, it runs like this:
as §1

The species named for assay [3] is Homo sapiens. The experiment in a line: Selectivity ratio of Ke(app) for human Mu opioid receptor to ratio of Ke(app) for human kappa opioid receptor.
Assay [4] is filed under the species Homo sapiens. The experiment in a line: Selectivity ratio of Ke(app) for human delta opioid receptor to ratio of Ke(app) for human kappa opioid receptor.
Assay [5] concerns the target Delta-type opioid receptor (Homo sapiens) (UniProt P41143). Description: Competitive antagonist activity against human delta opioid receptor overexpressed in CHO cells assessed as inhibition of DPDPE-stimulated [35S]GTP-gamma-S binding by liquid scintillation counting. Type of assay: functional, cell-based. The gist of the method: as §1

SMILES strings stand for the structures.

`CC(C)=CCC/C(C)=C/Cc1c(O)cc(O)cc1/C=C/c1ccc(O)c(O)c1CC=C(C)C`: the Ke in assay [1] came to 0.2 µM; in assay [2] it was 0.57 µM; in assay [5], 2.9 µM. For the same compound, the results for the Ratio in assay [3] and in assay [4] were 2.9 and 14.5, respectively.
The corresponding values for `CC(C)=CCC/C(C)=C/CC/C(C)=C/Cc1c(O)cc(/C=C/c2ccc(O)cc2)cc1O` are 9 µM, 3 µM, 6 µM, 0.33 and 0.67.
On to `CC(C)=CCC/C(C)=C/Cc1c(O)cc(/C=C/c2ccc(O)c(O)c2)cc1O`, for which the Ke in assay [1], in assay [2] and in assay [5] was above 10 µM in each case.
Take `CC(C)=CCc1c(O)cc(/C=C/c2ccc(O)c(O)c2)cc1O`: the Ke in assay [1], in assay [2] and in assay [5] was above 10 µM throughout.
Regarding `COc1cc(/C=C/c2ccc(OC)c(OC)c2CC=C(C)C)c(C/C=C(\C)CCC=C(C)C)c(OC)c1`, the Ke in assay [1], in assay [2] and in assay [5] was above 10 µM throughout.
For `COc1cc(/C=C/c2ccc(O)c(O)c2)c(C/C=C(\C)CCC=C(C)C)c(OC)c1`, the Ke in assay [1], in assay [2] and in assay [5] was above 10 µM throughout.
In the case of `COc1cc(/C=C/c2cc(O)c(O)c(CC=C(C)C)c2)c(C/C=C(\C)CCC=C(C)C)c(OC)c1`, the Ke was 0.15 µM in assay [1], above 10 µM in assay [2] and above 10 µM in assay [5]. Moreover, the Ratio in assay [3] and in assay [4] was above 67 each time.
Consider `CC(C)=CCC/C(C)=C/Cc1c(O)cc(O)cc1/C=C/c1ccc(O)c(O)c1`, for which the Ke in assay [1], in assay [2] and in assay [5] was above 10 µM in each case.
Take `CC(C)=CCc1c(O)cc(/C=C/c2ccc(O)cc2)cc1O`: the Ke in assay [1], in assay [2] and in assay [5] was above 10 µM each time.
Take `COc1cc(/C=C/c2ccc(OC)c(O)c2CC=C(C)C)c(C/C=C(\C)CCC=C(C)C)c(OC)c1`: the Ke in assay [1], in assay [2] and in assay [5] was above 10 µM in each case.
In the case of `COc1cc(/C=C/c2ccc(OC)c(OC)c2)c(C/C=C(\C)CCC=C(C)C)c(OC)c1`, the Ke in assay [1], in assay [2] and in assay [5] was above 10 µM in each case.
